The text below walks through data of ChEMBL document CHEMBL5653631, “A Potent and Selective ULK1 Inhibitor Suppresses Autophagy and Sensitizes Cancer Cells to Nutrient Stress” (iScience, 2018).

In assay [1] the target is Death-associated protein kinase 1 (Homo sapiens) (UniProt P53355). The assay is described as follows: Inhibition of human recombinant DAPK1 at 40 nM related to control ULK1.
Assay [2] deals with Cyclin-dependent kinase 4 (Homo sapiens) (UniProt P11802). The assay is described as follows: Inhibition of human recombinant CDK4 at 500 nM in presence of ATP by radiometric assay relative to control.
Assay [3] concerns the target T1, Serine/threonine-protein kinase PLK4 (Homo sapiens) (UniProt O00444).
T1 sequence (whole entry): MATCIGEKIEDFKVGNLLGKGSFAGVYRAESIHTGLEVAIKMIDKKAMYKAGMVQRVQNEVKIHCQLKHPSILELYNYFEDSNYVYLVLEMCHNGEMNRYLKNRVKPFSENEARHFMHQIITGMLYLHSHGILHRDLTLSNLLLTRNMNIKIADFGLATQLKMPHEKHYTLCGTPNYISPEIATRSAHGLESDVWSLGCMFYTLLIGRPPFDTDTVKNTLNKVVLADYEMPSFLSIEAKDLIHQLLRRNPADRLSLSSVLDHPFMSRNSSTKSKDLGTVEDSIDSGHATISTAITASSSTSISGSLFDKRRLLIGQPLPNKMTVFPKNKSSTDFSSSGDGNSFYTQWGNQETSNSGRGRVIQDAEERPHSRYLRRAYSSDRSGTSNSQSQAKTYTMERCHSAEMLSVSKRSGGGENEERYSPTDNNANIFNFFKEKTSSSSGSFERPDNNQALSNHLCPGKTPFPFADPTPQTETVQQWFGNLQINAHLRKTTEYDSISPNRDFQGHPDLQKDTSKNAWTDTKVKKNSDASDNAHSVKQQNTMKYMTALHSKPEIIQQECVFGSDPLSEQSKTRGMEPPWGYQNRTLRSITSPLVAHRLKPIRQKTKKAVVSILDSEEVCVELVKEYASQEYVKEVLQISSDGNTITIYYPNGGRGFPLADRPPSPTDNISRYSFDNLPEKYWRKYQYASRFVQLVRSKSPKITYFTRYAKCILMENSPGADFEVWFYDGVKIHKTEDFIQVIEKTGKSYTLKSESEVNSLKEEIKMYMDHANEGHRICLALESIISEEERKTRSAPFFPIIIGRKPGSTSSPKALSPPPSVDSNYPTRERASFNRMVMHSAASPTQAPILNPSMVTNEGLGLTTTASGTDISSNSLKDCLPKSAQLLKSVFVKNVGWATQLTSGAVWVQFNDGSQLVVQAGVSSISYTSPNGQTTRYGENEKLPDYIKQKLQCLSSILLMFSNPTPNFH
The assay is described as follows: Inhibition of human recombinant PLK4 at 500 nM in presence of ATP by radiometric assay relative to control.

Assay [4] deals with T2, Cytoplasmic tyrosine-protein kinase BMX (Homo sapiens) (UniProt P51813).
T2 sequence (whole entry): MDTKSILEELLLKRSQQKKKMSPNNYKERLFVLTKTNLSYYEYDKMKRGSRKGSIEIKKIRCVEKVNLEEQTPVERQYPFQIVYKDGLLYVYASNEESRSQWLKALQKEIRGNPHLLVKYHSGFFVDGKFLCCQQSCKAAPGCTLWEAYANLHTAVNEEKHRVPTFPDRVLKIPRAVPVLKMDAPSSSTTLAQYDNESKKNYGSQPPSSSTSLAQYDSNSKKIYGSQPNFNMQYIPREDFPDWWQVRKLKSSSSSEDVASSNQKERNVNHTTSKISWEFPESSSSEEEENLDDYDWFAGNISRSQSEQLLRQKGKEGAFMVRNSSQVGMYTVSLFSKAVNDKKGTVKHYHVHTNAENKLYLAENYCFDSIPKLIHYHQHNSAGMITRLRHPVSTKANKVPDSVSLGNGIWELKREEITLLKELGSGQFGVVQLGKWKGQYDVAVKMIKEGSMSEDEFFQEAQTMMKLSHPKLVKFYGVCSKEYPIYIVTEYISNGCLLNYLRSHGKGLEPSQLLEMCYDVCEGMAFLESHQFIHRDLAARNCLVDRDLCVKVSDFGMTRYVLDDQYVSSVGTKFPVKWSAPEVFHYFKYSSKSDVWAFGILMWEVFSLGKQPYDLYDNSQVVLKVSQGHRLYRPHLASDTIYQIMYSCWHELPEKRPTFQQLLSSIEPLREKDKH
The assay is described as follows: Inhibition of human recombinant BMX at 500 nM related to control ULK1.

Assay [5] has as its target Calcium/calmodulin-dependent protein kinase type 1B (Homo sapiens) (UniProt Q6P2M8). The assay is described as follows: Inhibition of human recombinant CaMK1b at 500 nM related to control ULK1.
The target in assay [6] is Cyclin-dependent kinase-like 3 (Homo sapiens) (UniProt Q8IVW4). The assay is described as follows: Inhibition of human recombinant CDKL3 at 500 nM related to control ULK1.
Sequence of Cyclin-dependent kinase-like 3 (Homo sapiens) (Q8IVW4 whole entry, looked up): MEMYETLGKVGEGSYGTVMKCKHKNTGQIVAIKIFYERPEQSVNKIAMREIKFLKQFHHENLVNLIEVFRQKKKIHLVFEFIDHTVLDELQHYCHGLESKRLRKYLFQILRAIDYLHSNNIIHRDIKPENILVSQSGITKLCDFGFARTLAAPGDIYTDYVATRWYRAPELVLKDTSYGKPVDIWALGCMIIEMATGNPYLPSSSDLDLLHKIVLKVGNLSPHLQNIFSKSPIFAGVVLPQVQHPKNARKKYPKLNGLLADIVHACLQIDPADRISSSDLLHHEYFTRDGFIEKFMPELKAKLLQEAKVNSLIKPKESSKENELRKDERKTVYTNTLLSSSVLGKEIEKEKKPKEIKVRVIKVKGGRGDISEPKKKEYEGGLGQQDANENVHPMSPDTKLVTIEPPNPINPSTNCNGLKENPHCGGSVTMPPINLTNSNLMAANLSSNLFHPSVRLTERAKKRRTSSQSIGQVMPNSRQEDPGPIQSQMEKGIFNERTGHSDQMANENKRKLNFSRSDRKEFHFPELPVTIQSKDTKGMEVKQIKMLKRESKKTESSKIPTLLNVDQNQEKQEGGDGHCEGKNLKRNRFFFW
In assay [7] the target is Mitogen-activated protein kinase 1 (Homo sapiens) (UniProt P28482). The assay is described as follows: Inhibition of human recombinant Erk2 at 500 nM related to control ULK1.
Sequence of Mitogen-activated protein kinase 1 (Homo sapiens) (P28482 whole entry): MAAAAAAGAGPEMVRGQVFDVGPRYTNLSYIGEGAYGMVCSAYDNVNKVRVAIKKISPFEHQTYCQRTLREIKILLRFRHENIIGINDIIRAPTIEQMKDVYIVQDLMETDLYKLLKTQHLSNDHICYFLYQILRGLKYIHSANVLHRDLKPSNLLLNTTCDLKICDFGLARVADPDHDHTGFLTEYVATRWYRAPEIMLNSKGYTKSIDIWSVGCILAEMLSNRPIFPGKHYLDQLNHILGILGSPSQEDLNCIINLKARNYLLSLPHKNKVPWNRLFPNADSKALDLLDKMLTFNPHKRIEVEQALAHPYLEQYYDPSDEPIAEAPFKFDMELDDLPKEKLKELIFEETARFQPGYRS
Assay [8] deals with Serine/threonine-protein kinase NIM1 (Homo sapiens) (UniProt Q8IY84). The assay is described as follows: Inhibition of human recombinant NIM1 at 500 nM related to control ULK1.
Sequence of Serine/threonine-protein kinase NIM1 (Homo sapiens) (Q8IY84 whole entry): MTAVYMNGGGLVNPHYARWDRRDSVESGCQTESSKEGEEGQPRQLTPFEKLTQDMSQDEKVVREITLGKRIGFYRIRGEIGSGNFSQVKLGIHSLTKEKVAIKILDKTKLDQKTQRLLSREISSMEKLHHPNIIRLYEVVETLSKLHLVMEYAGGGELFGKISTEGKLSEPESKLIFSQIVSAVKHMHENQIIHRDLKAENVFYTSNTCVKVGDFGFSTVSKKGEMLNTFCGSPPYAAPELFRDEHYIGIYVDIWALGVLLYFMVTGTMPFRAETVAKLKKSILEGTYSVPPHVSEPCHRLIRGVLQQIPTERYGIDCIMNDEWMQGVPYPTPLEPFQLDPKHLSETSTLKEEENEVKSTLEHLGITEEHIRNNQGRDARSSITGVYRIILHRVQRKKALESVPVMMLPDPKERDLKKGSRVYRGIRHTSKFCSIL
Assay [9] concerns the target Proto-oncogene tyrosine-protein kinase receptor Ret (Homo sapiens) (UniProt P07949). The assay is described as follows: Inhibition of human recombinant RET at 15 nM in presence of ATP by radiometric assay relative to control.
The target in assay [10] is T3, Activin receptor type-1B (Homo sapiens) (UniProt P36896).
T3 sequence (whole entry): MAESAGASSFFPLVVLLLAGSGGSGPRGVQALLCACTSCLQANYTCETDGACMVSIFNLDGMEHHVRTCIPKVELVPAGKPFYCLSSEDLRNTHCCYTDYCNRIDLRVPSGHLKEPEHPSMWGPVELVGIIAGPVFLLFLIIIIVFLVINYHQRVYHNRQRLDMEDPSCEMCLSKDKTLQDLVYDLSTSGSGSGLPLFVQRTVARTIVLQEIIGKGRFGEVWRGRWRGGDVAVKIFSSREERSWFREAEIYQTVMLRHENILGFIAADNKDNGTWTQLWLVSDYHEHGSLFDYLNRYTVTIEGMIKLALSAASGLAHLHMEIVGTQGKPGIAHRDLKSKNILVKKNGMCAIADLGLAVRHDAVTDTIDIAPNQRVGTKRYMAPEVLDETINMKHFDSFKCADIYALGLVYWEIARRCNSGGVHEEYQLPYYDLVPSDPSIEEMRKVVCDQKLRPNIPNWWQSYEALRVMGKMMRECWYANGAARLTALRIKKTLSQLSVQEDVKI
The assay is described as follows: Inhibition of human recombinant ALK4 at 15 nM related to control ULK1. In a few lines: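 Panel of 327 recombinant human kinases, each assayed in vitro by radiometric activity assay in duplicate at a single inhibitor concentration per compound, chosen with reference to its ULK1 inhibition. Activity remaining was expressed as percent of vehicle control, and percent inhibition was calculated as 100 minus percent activity remaining.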

The target of assay [11] is Mitogen-activated protein kinase 8 (Homo sapiens) (UniProt P45983). The assay is described as follows: Inhibition of human recombinant JNK1 at 15 nM related to control ULK1.
Sequence of Mitogen-activated protein kinase 8 (Homo sapiens) (P45983 whole entry): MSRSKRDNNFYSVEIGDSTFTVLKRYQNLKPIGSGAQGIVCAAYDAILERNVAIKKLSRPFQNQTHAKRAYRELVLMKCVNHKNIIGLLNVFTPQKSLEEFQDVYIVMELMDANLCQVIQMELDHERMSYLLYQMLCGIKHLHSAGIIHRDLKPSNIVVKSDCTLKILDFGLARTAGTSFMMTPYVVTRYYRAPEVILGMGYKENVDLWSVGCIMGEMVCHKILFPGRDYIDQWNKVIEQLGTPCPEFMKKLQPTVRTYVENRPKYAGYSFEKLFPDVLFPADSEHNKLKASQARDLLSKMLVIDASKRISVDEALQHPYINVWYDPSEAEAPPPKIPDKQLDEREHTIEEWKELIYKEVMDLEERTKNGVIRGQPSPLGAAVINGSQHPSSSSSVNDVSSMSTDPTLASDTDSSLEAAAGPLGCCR
For assay [12], the target named is Serine/threonine-protein kinase Nek7 (Homo sapiens) (UniProt Q8TDX7). The assay is described as follows: Inhibition of human recombinant NEK7 at 15 nM related to control ULK1.
Sequence of Serine/threonine-protein kinase Nek7 (Homo sapiens) (Q8TDX7 whole entry, looked up): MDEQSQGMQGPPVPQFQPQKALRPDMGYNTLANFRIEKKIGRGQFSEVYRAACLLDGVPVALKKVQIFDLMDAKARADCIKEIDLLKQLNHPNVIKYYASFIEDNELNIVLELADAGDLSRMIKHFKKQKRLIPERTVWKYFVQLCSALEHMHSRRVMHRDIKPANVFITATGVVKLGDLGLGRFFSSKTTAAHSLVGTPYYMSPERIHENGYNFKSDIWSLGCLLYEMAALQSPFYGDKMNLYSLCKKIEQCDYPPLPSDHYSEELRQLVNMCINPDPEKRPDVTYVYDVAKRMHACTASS

Sequence of Calcium/calmodulin-dependent protein kinase type 1B (Homo sapiens) (Q6P2M8 whole entry): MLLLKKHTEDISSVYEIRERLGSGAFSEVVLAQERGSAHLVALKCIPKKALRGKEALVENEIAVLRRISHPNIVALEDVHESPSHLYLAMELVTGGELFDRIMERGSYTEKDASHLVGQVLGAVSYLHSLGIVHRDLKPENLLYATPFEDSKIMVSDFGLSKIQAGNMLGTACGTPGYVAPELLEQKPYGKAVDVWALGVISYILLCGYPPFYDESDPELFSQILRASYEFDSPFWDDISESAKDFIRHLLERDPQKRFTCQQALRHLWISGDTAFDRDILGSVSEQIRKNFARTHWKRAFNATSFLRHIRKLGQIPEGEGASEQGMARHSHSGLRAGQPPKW
Sequence of Proto-oncogene tyrosine-protein kinase receptor Ret (Homo sapiens) (P07949 whole entry): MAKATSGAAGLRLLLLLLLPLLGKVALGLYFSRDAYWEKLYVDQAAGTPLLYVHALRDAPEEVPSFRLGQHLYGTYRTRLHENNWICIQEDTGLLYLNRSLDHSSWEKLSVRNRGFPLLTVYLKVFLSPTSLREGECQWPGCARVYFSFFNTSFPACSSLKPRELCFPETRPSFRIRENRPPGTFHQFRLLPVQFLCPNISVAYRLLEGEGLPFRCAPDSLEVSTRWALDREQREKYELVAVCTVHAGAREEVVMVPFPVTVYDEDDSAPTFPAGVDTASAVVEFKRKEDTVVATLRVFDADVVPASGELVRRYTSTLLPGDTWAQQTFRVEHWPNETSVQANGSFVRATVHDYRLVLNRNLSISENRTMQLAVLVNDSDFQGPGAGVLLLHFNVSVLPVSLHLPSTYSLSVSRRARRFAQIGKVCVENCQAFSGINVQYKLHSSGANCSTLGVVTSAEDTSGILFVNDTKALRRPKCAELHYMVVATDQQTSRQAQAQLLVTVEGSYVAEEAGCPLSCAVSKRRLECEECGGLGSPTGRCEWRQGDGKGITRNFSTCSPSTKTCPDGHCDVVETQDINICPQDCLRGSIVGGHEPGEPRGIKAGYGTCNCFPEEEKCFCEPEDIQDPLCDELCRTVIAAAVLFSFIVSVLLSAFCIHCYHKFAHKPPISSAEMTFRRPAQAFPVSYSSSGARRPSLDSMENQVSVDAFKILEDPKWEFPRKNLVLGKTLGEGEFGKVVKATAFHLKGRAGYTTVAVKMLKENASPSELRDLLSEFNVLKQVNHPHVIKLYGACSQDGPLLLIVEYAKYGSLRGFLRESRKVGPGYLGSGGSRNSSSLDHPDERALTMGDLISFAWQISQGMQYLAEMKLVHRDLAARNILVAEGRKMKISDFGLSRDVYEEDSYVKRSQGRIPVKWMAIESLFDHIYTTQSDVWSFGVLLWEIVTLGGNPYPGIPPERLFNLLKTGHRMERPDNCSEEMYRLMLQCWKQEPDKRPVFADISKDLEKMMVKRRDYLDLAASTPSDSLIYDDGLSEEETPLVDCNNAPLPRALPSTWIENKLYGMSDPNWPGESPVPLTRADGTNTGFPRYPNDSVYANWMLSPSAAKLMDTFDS
Sequence of Death-associated protein kinase 1 (Homo sapiens) (P53355 whole entry, looked up): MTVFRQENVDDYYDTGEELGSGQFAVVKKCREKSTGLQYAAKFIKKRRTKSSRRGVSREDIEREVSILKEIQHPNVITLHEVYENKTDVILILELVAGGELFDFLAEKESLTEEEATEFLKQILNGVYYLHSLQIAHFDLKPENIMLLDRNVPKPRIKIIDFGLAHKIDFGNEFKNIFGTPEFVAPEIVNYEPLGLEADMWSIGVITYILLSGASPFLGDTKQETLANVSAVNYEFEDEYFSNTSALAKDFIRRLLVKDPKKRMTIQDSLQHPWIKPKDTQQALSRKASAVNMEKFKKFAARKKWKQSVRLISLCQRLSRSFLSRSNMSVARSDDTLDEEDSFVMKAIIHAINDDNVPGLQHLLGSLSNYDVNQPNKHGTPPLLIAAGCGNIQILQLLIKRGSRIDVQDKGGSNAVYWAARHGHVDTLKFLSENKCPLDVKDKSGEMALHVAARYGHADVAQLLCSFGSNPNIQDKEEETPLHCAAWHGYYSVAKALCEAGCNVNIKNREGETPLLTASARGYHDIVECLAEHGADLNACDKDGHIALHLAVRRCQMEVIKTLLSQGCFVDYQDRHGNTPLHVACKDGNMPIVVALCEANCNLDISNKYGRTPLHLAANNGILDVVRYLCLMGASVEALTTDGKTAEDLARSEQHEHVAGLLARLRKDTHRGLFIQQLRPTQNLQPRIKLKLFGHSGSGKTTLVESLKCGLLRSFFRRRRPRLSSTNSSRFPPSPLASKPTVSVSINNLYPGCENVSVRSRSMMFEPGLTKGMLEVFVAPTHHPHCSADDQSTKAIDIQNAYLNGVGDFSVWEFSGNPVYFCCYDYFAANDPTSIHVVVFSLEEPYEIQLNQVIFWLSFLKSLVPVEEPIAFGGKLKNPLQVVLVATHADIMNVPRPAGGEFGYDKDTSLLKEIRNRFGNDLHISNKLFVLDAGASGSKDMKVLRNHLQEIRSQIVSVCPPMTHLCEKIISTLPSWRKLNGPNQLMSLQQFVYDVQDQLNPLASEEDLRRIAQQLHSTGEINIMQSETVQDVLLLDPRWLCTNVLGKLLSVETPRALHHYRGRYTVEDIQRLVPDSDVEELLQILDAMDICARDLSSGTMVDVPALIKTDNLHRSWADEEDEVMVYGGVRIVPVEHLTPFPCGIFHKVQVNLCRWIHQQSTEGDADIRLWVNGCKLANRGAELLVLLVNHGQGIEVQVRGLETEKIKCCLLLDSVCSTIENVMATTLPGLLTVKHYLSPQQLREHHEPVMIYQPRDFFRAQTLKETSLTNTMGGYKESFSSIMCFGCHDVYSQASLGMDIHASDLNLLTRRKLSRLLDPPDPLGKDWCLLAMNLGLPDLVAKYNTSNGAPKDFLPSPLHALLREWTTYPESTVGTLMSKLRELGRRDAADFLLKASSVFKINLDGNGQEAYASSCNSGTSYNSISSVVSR

Take `O=C(N[C@@H](C1CC1)C(F)(F)F)c1cc(-c2cnn3cc(-c4ccc(F)cc4)cnc23)cs1`: the fold change (FC) in assay [1] worked out at 0.
As a reminder, the inhibition is the share of the control response that was lost under treatment. On to `CNC(=O)c1ccccc1Oc1nc(Nc2cc(OC)c(OC)c(OC)c2)ncc1Br`, for which the values for the inhibition in assay [2] and in [3] were 0% and 46%, respectively. The fold change (FC) in [4] was found to be 0.22; in [5], 0; in assay [6] it was 0; in assay [7] it was 0; in assay [8], 0.
Take `CC(C)[C@H](NC(=O)c1cc(-c2cnn3cc(-c4ccc(OCCN5CCCCC5)cc4)cnc23)cs1)C(F)(F)F`: the inhibition in assay [9] was 14%. In addition, the fold change (FC) amounted to 0.23 in assay [10], 0.09 in [11] and 0 in assay [12].
